{"source": "paper PMC7115590", "about": "(European Journal of Medicinal Chemistry, 2012)", "key": {"[1]": {"assay": "Cytotoxicity", "format": "cell-based", "conditions": "human, HepG 2.2.15 cells"}, "[2]": {"system": "HBsAg (hepatitis B surface antigen) secretion", "assay": "Inhibition of HBsAg secretion in HepG 2.2.15 cells", "format": "cell-based", "conditions": "Hepatitis B virus, HepG2.2.15, read-out: HBsAg IC50"}, "[3]": {"system": "HBV DNA replication", "assay": "Inhibition of HBV DNA replication in HepG 2.2.15 cells", "format": "cell-based", "conditions": "Hepatitis B virus, HepG2.2.15, read-out: DNA replication IC50"}, "[4]": {"system": "Kunming mice", "assay": "Acute toxicity in mice, single oral dose, 14 days observation", "format": "in vivo", "conditions": "for No. of dead, 1–7 day / No. of dead, 8–14 day / Total death / mortality: 10 mice; for Body weight, 0 day: group average", "how_it_was_run": "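Male and female Kunming mice (21 ± 2 g) were randomised into 4 groups of 10 (5 male + 5 female). Each group received one oral dose of test compound at 0, 50, 250 or 1250 mg/kg; the 0 group got the same volume of physiological saline. Mice had free food and water at 25 ± 1 °C on a 12-h light/dark cycle. Survival and body weight were recorded up to 14 days.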"}}}
{"smiles": "CC(=O)[C@]1(O)CC[C@@]2(O)[C@]1(C)[C@H](OC(=O)/C=C(\\C)C(C)C)C[C@@H]1[C@@]3(C)CC[C@H](O)CC3=CC[C@]12O", "note": "[Compound 1, caudatin]", "values": [{"measurement": "CC50", "setting": "[1]", "result": 245, "unit": "µM"}, {"measurement": "IC50", "setting": "[2]", "result": 143, "unit": "µM"}, {"measurement": "IC50", "setting": "[3]", "result": 40.6, "unit": "µM"}]}
{"smiles": "COc1cc(/C=C/C(=O)O[C@H]2CC[C@@]3(C)C(=CC[C@]4(O)[C@@H]3C[C@@H](OC(=O)/C=C(\\C)C(C)C)[C@@]3(C)[C@]4(O)CC[C@@]3(O)C(C)=O)C2)cc(OC)c1OC", "note": "[Compound 18, 3-O-(3,4,5-Trimethoxy)cinnamoyl caudatin]", "values": [{"measurement": "No. of dead, 1–7 day", "setting": "[4]; 50 mg/kg oral", "result": 0}, {"measurement": "No. of dead, 8–14 day", "setting": "[4]; 50 mg/kg oral", "result": 0}, {"measurement": "Total death", "setting": "[4]; 50 mg/kg oral", "result": "0/0"}, {"measurement": "mortality", "setting": "[4]; 50 mg/kg oral", "result": "0/0"}, {"measurement": "Body weight, 0 day", "setting": "[4]; 50 mg/kg oral", "result": 22.4, "unit": "g"}, {"measurement": "No. of dead, 1–7 day", "setting": "[4]; 250 mg/kg oral", "result": 0}, {"measurement": "No. of dead, 8–14 day", "setting": "[4]; 250 mg/kg oral", "result": 0}, {"measurement": "Total death", "setting": "[4]; 250 mg/kg oral", "result": "0/0"}, {"measurement": "mortality", "setting": "[4]; 250 mg/kg oral", "result": "0/0"}, {"measurement": "Body weight, 0 day", "setting": "[4]; 250 mg/kg oral", "result": 22.3, "unit": "g"}, {"measurement": "No. of dead, 1–7 day", "setting": "[4]; 1250 mg/kg oral", "result": 0}, {"measurement": "No. of dead, 8–14 day", "setting": "[4]; 1250 mg/kg oral", "result": 0}, {"measurement": "Total death", "setting": "[4]; 1250 mg/kg oral", "result": "0/0"}, {"measurement": "mortality", "setting": "[4]; 1250 mg/kg oral", "result": "0/0"}, {"measurement": "Body weight, 0 day", "setting": "[4]; 1250 mg/kg oral", "result": 22.6, "unit": "g"}, {"measurement": "survival and abnormality of mice up to 14 days post administration", "setting": "[4]; single oral dose at 50, 250 and 1250 mg/kg, Kunming mice of both genders", "result": "no dies and abnormality were observed"}]}
